Laboratory results reported in PubChem BioAssay.
Active and inactive are the calls of the source.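 Rule for the calls, unless noted: active = fluorescence slope higher than the sample average by over 3 SD (cut at about -0.22 in these data, passing the limit was not always enough); inactive = the rest.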

Columns and labels:
[1] = inhibitors of TNFa-induced NFkB p65 translocation, primary screen, imaging, HUVEC, MLSMR starter and 10KST1 sets (AID 438;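 active = inhibition above 20% together with a positive visual image hit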;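 note: compound added about 3h40 before a 20 min TNFalpha stimulation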;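 for inhibition: signal is the nuclear over cytoplasmic p65 intensity ratio per well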); conditions: HUVEC TNFa-induced p65 nuclear translocation; cell count: measured here: nuclei count (cytotoxicity indicator), at 2.08 µM; inhibition: at 2 µM, stronger effect = higher value, 0% TNFa-plus-vehicle, 100% no-TNFa wells
[2] = inhibitors of E-selectin induction by TNFa, primary screen, imaging, HUVEC, immunofluorescence, MLSMR starter and 10KST1 sets (AID 487;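 active = visually confirmed hit in the image check and inhibition above 20%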;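 for inhibition: signal is fraction of cell area covered by stained E-selectin grains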;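 for nuclei count: 100% = median nuclei count of all wells on the same plate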); conditions: HUVEC TNFalpha-induced E-selectin immunofluorescence imaging, at 2 µM; inhibition: stronger effect = higher value; nuclei count: measured here: cell number, toxicity
[3] = DUSP6 inhibitors restoring Erk phosphorylation by chemical complementation, primary imaging in DUSP6-transfected HeLa (AID 609;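 active = compounds giving at least 50% inhibition in the cell-based MKP-3 phosphatase rescue imaging test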;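 for inhibition: phospho-Erk level distribution per well compared with pooled transfected vehicle control wells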); conditions: HeLa MKP-3 transfected, phospho-Erk imaging KS statistic, at 10 µM, cells stimulated with TPA for 15 min
[4] = biological target: Dual specificity protein phosphatase 6 (Homo sapiens) (UniProt Q16828); assay: as above; conditions: HeLa MKP-3 transfected, phospho-Erk imaging KS statistic; at 10 µM; stronger effect = higher value; cells stimulated with TPA for 15 min
Dual specificity protein phosphatase 6 (Homo sapiens), sequence (Q16828 whole entry, looked up): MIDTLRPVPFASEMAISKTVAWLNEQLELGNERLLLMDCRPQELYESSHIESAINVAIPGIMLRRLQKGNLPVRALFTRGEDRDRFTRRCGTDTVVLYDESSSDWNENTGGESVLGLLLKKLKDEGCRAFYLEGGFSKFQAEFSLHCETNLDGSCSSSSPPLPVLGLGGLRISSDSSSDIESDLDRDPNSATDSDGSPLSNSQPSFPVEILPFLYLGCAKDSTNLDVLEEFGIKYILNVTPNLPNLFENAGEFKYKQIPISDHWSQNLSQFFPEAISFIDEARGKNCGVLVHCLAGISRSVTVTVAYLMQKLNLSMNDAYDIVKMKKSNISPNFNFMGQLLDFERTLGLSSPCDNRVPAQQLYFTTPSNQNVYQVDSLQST

[5] = biological target: Voltage-gated potassium channel subunit beta-2 (Rattus norvegicus) (UniProt P62483); assay: KvBeta enzyme negative modulators, primary screen, biochemical, NADPH fluorescence (AID 622); conditions: recombinant KvBeta, 4-cyanobenzaldehyde reduction, at 10 µM, stronger effect = higher value;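 note: slope of raw intensity against log time taken from 70 to 1610 s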
Voltage-gated potassium channel subunit beta-2 (Rattus norvegicus), sequence (P62483 whole entry, looked up): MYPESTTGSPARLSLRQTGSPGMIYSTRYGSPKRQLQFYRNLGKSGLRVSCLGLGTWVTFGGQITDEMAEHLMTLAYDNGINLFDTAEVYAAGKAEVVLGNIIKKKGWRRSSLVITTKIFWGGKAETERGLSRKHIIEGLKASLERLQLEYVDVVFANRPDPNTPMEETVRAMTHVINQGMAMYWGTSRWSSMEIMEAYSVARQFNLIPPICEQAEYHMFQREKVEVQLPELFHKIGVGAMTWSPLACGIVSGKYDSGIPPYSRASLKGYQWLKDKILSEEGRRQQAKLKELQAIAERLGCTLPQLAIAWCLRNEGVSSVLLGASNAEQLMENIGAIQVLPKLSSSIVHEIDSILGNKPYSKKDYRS

[6] = biological target: Voltage-gated potassium channel subunit beta-2 (Rattus norvegicus) (UniProt P62483); assay: KvBeta positive modulators, primary screen, biochemical, NADPH fluorescence (AID 623;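 active = NADPH fluorescence slope more negative than the mean of all samples by about 3 SD, 99.7% confidence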;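 note: fluorescence intensity change per second fitted from 20 to 320 s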); conditions: Recombinant KvBeta, NADPH fluorescence decrease slope, 10 min; at 10 µM; stronger effect = lower value
[7] = biological target: Muscarinic acetylcholine receptor M4 (Homo sapiens) (UniProt P08173); assay: compounds altering M4/GIRK thallium flux, either direction, primary screen, M4 allosteric agonist project, cell-based, HEK293 M4/GIRK, BTC-AM (AID 625;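 active = fluorescence slope after compound addition differing from the mean of all tested samples at 99.7% confidence, mostly higher but some lower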;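 note: thallium influx through GIRK channels coupled to M4 in HEK293 cells with BTC-AM dye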); conditions: at 10 µM, actives lie on both sides
Muscarinic acetylcholine receptor M4 (Homo sapiens), sequence (P08173 whole entry, looked up): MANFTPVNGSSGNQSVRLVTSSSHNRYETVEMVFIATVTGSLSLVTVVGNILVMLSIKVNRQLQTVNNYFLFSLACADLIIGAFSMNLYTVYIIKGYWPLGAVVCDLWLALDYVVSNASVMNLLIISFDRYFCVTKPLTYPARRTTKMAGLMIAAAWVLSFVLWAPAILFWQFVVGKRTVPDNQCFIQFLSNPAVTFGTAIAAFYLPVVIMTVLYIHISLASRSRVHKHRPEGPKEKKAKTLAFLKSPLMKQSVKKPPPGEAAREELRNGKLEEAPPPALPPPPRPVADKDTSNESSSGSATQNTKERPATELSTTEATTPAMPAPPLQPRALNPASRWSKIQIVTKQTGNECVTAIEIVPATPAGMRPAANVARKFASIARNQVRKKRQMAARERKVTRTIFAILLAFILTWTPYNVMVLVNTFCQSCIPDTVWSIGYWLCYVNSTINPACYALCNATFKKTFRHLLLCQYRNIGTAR
Method in brief: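 Assay system: HEK293 cells with M4 receptor and GIRK channels / Controls: carbachol and DMSO controls / Schedule: 1 h dye loading, 2 min kinetic read / Technique: kinetic fluorescence with BTC-AM dye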

[8] = inhibitors of larval lipid processing in zebrafish, primary screen, whole organism, PED6 fluorescence, gall bladder and intestine (AID 686;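 active = a full or partial loss of lipid-probe fluorescence in the fish gall bladder, intestine or both, judged by eye; inactive = no fluorescence loss, or compound toxic to the fish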;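 note: larvae 5 to 7 days old with five fish per well; signal comes from phospholipase A2 cleavage of quenched PED6 carried via bile; overnight exposure to compound and PED6 before scoring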); conditions: Zebrafish larvae PED6 lipid processing, fluorescence scoring; screened at 20 µM (by protocol)
Method in brief: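 Doses: 20 µM single dose. Test system: live zebrafish larvae aged 5-7 days, whole organism. Quantity: five larvae per well. Measured by: By-eye fluorescence microscopy. Reagent: ingested quenched lipid PED6 at 100 nM. Read-out: visual per-well fluorescence inhibition score. Times: overnight exposure of larvae to compound plus PED6.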

[9] = inhibitors of Chlamydomonas gravitaxis, primary screen, whole organism, Chlamydomonas reinhardtii, WT vs cilia-less mutant, absorbance, 96-well (AID 463189;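 active = inhibition at or above 50% relative to wild type and mutant plate controls; inactive = inhibition below 50%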;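 note: 0% = wild type cc124 cells in DMSO and 100% = ciliumless bld1 mutant cells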); conditions: OD600 absorbance, 2 days, at 10 µM, stronger effect = higher value
[10] = measured here: cell density z-score
[11] = measured here: nuclear c-Myc green intensity z-score
[12] = measured here: nuclear pErk red intensity z-score, stronger effect = higher value

Structure (SMILES)	cell count [1]	inhibition [1]	inhibition [2]	nuclei count [2] [%]	z-score [3, 10]	z-score [3, 11]	z-score [3, 12]	inhibition [4]	fluorescence slope [5]	NADPH fluorescence slope [6]	fluorescence slope [7]	outcome [8]	inhibition [9]
C=C(C)CN(CC)CCC(=O)Nc1ccc(OC)cc1OC	486	-7.5% (inactive)	-273% (inactive)	172	-0.562	0.149	0.762	-7.28% (inactive)	-0.424 (inactive)	-3.9e-05 (inactive)	0.0048 (inactive)	inactive	11.3% (inactive)
Nc1c(C(=O)NCc2ccco2)sc2nc(N3CCOCC3)c3c(c12)CCCC3	510	-3.3% (inactive)	21.6% (inactive)	169	-0.827	1.22	1.35	7.93% (inactive)	-0.0309 (active)	4.6e-08 (inactive)	0.00375 (inactive)	inactive	7.67% (inactive)
CCOC(=O)C1=C(N)n2c(s/c(=C\c3cccnc3)c2=O)=C(C(=O)OC)C1c1cccnc1 (stereo unspecified)	326	-14.1% (inactive)	-129% (inactive)	110	-0.584	1.82	-0.0878	-2.59% (inactive)	-0.501 (inactive)	1.7e-05 (inactive)	0.00354 (inactive)	inactive	-3.27% (inactive)
COc1ccc(C2NC3=C(CCC3)C3(C#N)C(OC)(OC)N=C(N)C23C#N)cc1 (stereo unspecified)	535	-13.1% (inactive)	-35.8% (inactive)	134	-0.336	0.913	0.179	1.42% (inactive)	-0.438 (inactive)	-3.3e-05 (inactive)	0.0052 (inactive)	inactive	30.4% (inactive)
COC(=O)CSc1nc(C)c(Oc2ccccc2)c(=O)[nH]1	726	7.2% (inactive)	-102% (inactive)	162	-1.93	2.21	-0.257	-2.09% (inactive)	-0.424 (inactive)	-5.8e-05 (inactive)	0.00506 (inactive)	inactive	-8.15% (inactive)
Cc1cc(CC(=O)O)c(C)cc1CC(=O)O	590	-9.1% (inactive)	-39.7% (inactive)	146	-0.726	1.92	1.23	-7.67% (inactive)	-0.445 (inactive)	-0.000138 (inactive)	0.00496 (inactive)	inactive	-5.83% (inactive)
COc1cc(C2C(C(=O)c3sc(C)nc3C)=C(O)C(=O)N2CCN(C)C)cc(OC)c1OC (stereo unspecified)	398	3.6% (inactive)	-36.2% (inactive)	155	0.333	0.0451	0.204	3.56% (inactive)	-0.446 (inactive)	-0.000115 (inactive)	0.00444 (inactive)	inactive	-3.66% (inactive)
CCCc1nc2n[nH]c(N)c2c2c1CCCC2	478	-12.3% (inactive)	-64.3% (inactive)	118	-0.479	-0.89	-1.19	-2.09% (inactive)	-0.48 (inactive)	-0.000102 (inactive)	0.00548 (inactive)	inactive	-1.38% (inactive)
COC(=O)Sc1nc(N2CCOCC2)c2c(c1C#N)CC(C)(C)OC2	565	-2% (inactive)	-116% (inactive)	132	0.0433	-0.438	1.3	3.42% (inactive)	-0.49 (inactive)	-0.000143 (inactive)	0.00476 (inactive)	inactive	24.4% (inactive)
C/C(=N/n1cnnc1)c1cccnc1	541	1.3% (inactive)	-130% (inactive)	140	0.514	-0.833	-1.29	3.42% (inactive)	-0.448 (inactive)	-0.000104 (inactive)	0.00412 (inactive)	inactive	-7.67% (inactive)
O=C1CCC(=O)N1c1nc2n(n1)C(c1ccccc1)C=C(c1ccc(Br)cc1)N2 (stereo unspecified)	369	3% (inactive)	-50% (inactive)	71.6	0.246	-0.538	-1.14	3.56% (inactive)	-0.374 (inactive)	-9.5e-05 (inactive)	0.0047 (inactive)	inactive	17.5% (inactive)
Cc1nn(CC(=O)NCCN2CCOCC2)c(=O)c2ccccc12	472	4.4% (inactive)	-0.8% (inactive)	116	-1.02	-0.0587	0.79	5.95% (inactive)	-0.469 (inactive)	-3.4e-05 (inactive)	0.00615 (inactive)	inactive	27.9% (inactive)
Cc1ccc(-c2nnc(-c3ccccc3)o2)cc1Br	570	-3.8% (inactive)	33% (inactive)	98.9	-0.752	0.492	-1.02	1.63% (inactive)	-0.564 (inactive)	6e-06 (inactive)	0.00616 (inactive)	inactive	2.02% (inactive)
COc1ccc(OC)c(C2/C(=C(/O)c3ccccc3)C(=O)C(=O)N2Cc2ccco2)c1 (stereo unspecified)	675	-11.7% (inactive)	-58% (inactive)	169	0.317	-0.841	0.437	-11.4% (inactive)	-0.522 (inactive)	-2.7e-05 (inactive)	0.00485 (inactive)	inactive	5.53% (inactive)
CCCCCSc1nc(N2CCOCC2)c2c(c1C#N)CC(C)(C)OC2	527	-4.1% (inactive)	47.4% (inactive)	82.5	-0.00236	0.148	-1.7	-11.4% (inactive)	-0.426 (inactive)	1.5e-05 (inactive)	0.00771 (inactive)	inactive	16.6% (inactive)
Cc1ccc(S(=O)(=O)NC(=O)Nc2ncc3c(n2)CC(c2ccco2)CC3=O)cc1 (stereo unspecified)	662	-3.8% (inactive)	45.8% (inactive)	89.6	1.23	-1.12	-0.985	22.1% (inactive)	-0.51 (inactive)	-2.8e-05 (inactive)	0.00507 (inactive)	inactive	-13.7% (inactive)
Cc1ccc(-c2n[nH]c(=O)c3ccccc23)cc1S(=O)(=O)NCCN1CCOCC1	449	-1.8% (inactive)	-80.2% (inactive)	160	-0.696	0.423	0.442	-3.95% (inactive)	-0.41 (inactive)	-4.4e-05 (inactive)	0.00462 (inactive)	inactive	19.7% (inactive)
Cc1ccc(N2C(=O)c3sc4nnc(C)c(=O)n4c3C2=O)cc1	637	1.3% (inactive)	-129% (inactive)	144	0.278	1.58	-1.15	-7.86% (inactive)	-0.478 (inactive)	-4e-05 (inactive)	0.00581 (inactive)	inactive	2.4% (inactive)
COc1ccc(CC(=O)Nc2cccc(-c3nnc(-c4ccco4)o3)c2)cc1	671	-0.9% (inactive)	6.2% (inactive)	177	-0.286	1.67	1.63	-15.1% (inactive)	-0.475 (inactive)	-8e-05 (inactive)	0.00587 (inactive)	inactive	0.83% (inactive)
Clc1ccc(-n2ncc3c(NCc4cccs4)ncnc32)cc1	615	-9.4% (inactive)	-52.5% (inactive)	125	0.539	0.108	0.0803	11.4% (inactive)	-0.385 (inactive)	-2.1e-05 (inactive)	0.00704 (inactive)	inactive	42.7% (inactive)
Cn1c(=O)[nH]c2cc(Cl)cnc21	378	-14% (inactive)	-133% (inactive)	108	0.823	-0.334	-1.3	3.42% (inactive)	-0.492 (inactive)	-3.9e-05 (inactive)	0.00408 (inactive)	inactive	9.47% (inactive)
CCOc1ccc2nc(NC(NC(C)=O)(C(=O)OC)C(F)(F)F)sc2c1 (stereo unspecified)	550	1.9% (inactive)	-54.7% (inactive)	119	-0.584	0.796	1.15	-4.59% (inactive)	-0.459 (inactive)	-0.000128 (inactive)	0.00553 (inactive)	inactive	7.67% (inactive)
COCCn1c(SCc2c(F)cccc2Cl)nc2c1c(=O)[nH]c(=O)n2C	654	3.4% (inactive)	-11.2% (inactive)	115	1.7	-2.3	-0.397	40.7% (inactive)	-0.44 (inactive)	-5.5e-05 (inactive)	0.00509 (inactive)	inactive	15.2% (inactive)
CC1(C)Cc2nc(NCCN3CCOCC3)c(C#N)cc2CO1	586	-8.3% (inactive)	-133% (inactive)	149	0.143	0.853	0.307	-0.233% (inactive)	-0.486 (inactive)	-8.5e-05 (inactive)	0.00414 (inactive)	inactive	-7.98% (inactive)
O=S(=O)(c1cccc(-c2csc(-c3ccccc3)n2)c1)N1CCOCC1	681	-6% (inactive)	21.6% (inactive)	172	-0.667	-0.235	-0.477	-2.29% (inactive)	-0.452 (inactive)	-5.8e-05 (inactive)	0.00515 (inactive)	inactive	25.2% (inactive)
CCC1(C)Cc2c(sc(NC(=O)CCC(=O)O)c2C#N)CO1 (stereo unspecified)	525	-3.4% (inactive)	-47% (inactive)	165	1.02	0.907	0.102	9.91% (inactive)	-0.382 (inactive)	-5.7e-05 (inactive)	0.00482 (inactive)	inactive	-2.53% (inactive)
CCCc1nc2n[nH]c(N)c2c2c1COC(C)(C)C2	597	-4% (inactive)	-13.2% (inactive)	168	-0.7	-1.13	1.4	-11.9% (inactive)	-0.369 (inactive)	-3.1e-05 (inactive)	0.00478 (inactive)	inactive	10.6% (inactive)
